How the values were obtained:
[1] = Inhibition of cJNK phosphorylation by Lantha screen assay
[2] = Inhibition of cJNK phosphorylation by pepJIP1 displacement DELFIA assay
[3] = biological target: Mitogen-activated protein kinase 14 (Homo sapiens, UniProt Q16539); experiment: Inhibition of p38alpha
[4] = biological target: RAC-alpha serine/threonine-protein kinase (Homo sapiens) (UniProt P31749); experiment: Inhibition of AKT at 100 uM
[5] = tested on: Liver microsomes; experiment: Metabolic stability in rat liver microsomes assessed as half life; assay type: ADME, Microsome
Procedure, shortened: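 Rat liver microsomes (1 mg/mL protein) with 4 μM compound and 2 mM NADPH in 50 mM phosphate pH 7.2, after 5 min preincubation, incubated 1 h at 37.5 °C. Aliquots taken every 15 min were quenched with methanol plus internal standard and analysed by LC–MS. Run in duplicate with 2 control compounds of known half-life.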

[6] = Metabolic stability in rat plasma assessed as drug level remaining after 1 hr; assay type: ADME, cell-free; conditions: read-out: Stability
Procedure, shortened: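 Fresh rat plasma with 1 μM compound (2.5% final DMSO) at 37 °C, stopped at 0, 30 and 60 min with methanol plus internal standard, analysed by LC–MS. Percent parent remaining was taken against 0 min from peak-area ratios to internal standard. Run in duplicate with a plasma-labile positive control.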

[7] = biological target: Furin (Homo sapiens, UniProt P09958); experiment: Inhibition of furin
Sequence of Furin (P09958 whole entry): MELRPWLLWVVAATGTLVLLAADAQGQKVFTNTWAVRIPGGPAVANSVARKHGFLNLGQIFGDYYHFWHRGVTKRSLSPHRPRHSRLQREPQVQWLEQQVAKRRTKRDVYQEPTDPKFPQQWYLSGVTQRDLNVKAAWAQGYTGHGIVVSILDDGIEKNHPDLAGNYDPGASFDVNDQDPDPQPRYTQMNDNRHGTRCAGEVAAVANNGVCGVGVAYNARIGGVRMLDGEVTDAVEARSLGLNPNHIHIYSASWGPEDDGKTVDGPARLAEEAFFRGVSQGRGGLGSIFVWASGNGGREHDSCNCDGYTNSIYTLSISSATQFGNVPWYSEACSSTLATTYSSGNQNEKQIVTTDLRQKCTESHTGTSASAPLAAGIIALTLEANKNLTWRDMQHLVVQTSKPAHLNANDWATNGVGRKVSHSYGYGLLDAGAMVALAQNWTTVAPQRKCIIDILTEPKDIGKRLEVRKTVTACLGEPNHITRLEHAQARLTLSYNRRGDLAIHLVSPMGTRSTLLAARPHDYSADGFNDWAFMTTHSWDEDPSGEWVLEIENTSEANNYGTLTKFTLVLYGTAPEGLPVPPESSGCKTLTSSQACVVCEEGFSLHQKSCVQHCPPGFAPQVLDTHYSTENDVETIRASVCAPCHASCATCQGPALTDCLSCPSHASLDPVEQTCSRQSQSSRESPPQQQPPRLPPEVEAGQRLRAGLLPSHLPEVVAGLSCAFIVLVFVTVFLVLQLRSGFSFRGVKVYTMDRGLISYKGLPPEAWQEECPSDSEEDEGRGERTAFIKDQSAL

[8] = Inhibition of lethal factor
[9] = Inhibition of cJNK phosphorylation in TNF-alpha-stimulated HL60 cells by Lantha screen assay; assay type: cell-based; conditions: HL-60

Sequence of RAC-alpha serine/threonine-protein kinase (Homo sapiens) (P31749 whole entry): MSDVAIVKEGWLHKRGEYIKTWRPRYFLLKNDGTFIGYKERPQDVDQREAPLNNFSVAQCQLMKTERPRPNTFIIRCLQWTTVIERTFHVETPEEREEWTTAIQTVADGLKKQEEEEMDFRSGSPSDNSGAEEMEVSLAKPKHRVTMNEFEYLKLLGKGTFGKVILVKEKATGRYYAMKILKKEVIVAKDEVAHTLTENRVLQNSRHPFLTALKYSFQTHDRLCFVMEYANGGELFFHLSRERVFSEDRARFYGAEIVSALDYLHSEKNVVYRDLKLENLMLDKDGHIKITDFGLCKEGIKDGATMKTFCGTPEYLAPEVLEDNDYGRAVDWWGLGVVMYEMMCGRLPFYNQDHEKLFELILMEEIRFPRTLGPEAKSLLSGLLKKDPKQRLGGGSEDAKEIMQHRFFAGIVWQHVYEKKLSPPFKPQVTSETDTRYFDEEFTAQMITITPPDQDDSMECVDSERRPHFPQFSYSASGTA
Sequence of Mitogen-activated protein kinase 14 (Q16539 whole entry): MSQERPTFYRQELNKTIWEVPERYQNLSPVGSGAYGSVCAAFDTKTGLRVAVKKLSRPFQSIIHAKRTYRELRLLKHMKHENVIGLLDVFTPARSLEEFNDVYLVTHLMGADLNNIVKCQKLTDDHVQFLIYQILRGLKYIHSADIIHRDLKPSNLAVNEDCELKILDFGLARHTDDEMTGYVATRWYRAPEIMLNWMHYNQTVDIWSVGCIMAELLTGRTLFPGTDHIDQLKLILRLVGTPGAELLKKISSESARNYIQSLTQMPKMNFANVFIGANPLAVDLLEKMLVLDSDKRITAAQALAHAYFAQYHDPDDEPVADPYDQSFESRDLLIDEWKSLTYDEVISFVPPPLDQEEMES

Q: What does the source list for `O=[N+]([O-])c1cnc(Sc2nc3ccccc3o2)s1`?
A: IC50 [1]: 2.7 µM; IC50 [2]: 0.24 µM

Q: With `COc1ccccc1-c1nnc(Sc2nc3ccc(Cl)cc3s2)n1-c1ccccc1` as the compound, how does the IC50 [1] read?
A: The IC50 was > 50 µM.

Q: Which IC50 [1] does the source give for `O=[N+]([O-])c1cnc(Sc2nc3cc(S(=O)(=O)O)ccc3[nH]2)s1` here?
A: The IC50 was > 50 µM.

Q: Which IC50 [1] does the source give for `O=[N+]([O-])c1cnc(Sc2nc3cc(Cl)ccc3o2)s1` here?
A: The IC50 was 27 µM.

Q: What about the IC50 [2] of the same compound?
A: Its IC50 is 0.11 µM.

Q: What does the source list for `Cc1ccc2[nH]c(Sc3ncc([N+](=O)[O-])s3)nc2c1`?
A: IC50 [1]: 3.8 µM; IC50 [2]: 0.02 µM

Q: For `Cc1ccc2nc(Sc3ncc([N+](=O)[O-])s3)oc2c1`, which IC50 [1] is on record?
A: Its IC50 is > 50 µM.

Q: And the IC50 [2]?
A: The IC50 was 0.29 µM.

Q: With `O=[N+]([O-])c1cnc(Sc2nc3ccc(Cl)cc3s2)s1` as the compound, how does the IC50 [1] read?
A: The IC50 was > 50 µM.

Q: What about the IC50 [2] of the same compound?
A: Its IC50 is 0.796 µM.

Q: Which IC50 [1] does the source give for `O=[N+]([O-])c1cnc(Sc2nc3ccccc3s2)s1` here?
A: The IC50 was 1.8 µM.

Q: And the IC50 [2]?
A: Its IC50 is 0.16 µM.

Q: And the IC50 [3]?
A: Its IC50 is > 100 µM.

Q: What about the inhibition [4] of the same compound?
A: Its inhibition is 2%.

Q: And the t1/2 [5]?
A: The t1/2 was 1.17 h.

Q: What about the remaining at 1 h [6] of the same compound?
A: The remaining at 1 h was 80%.

Q: What about the IC50 [7] of the same compound?
A: Its IC50 is > 50 µM.

Q: What about the IC50 [8] of the same compound?
A: Its IC50 is > 100 µM.

Q: And the IC50 [9]?
A: Its IC50 is 15 µM.

Q: Which results are given for `Cn1c(Sc2ncc([N+](=O)[O-])s2)nc2ccccc21`?
A: IC50 [1]: > 50 µM; IC50 [2]: 1.5 µM

Q: Which results are given for `O=[N+]([O-])c1cnc(Sc2nc3cc(Cl)c(Cl)cc3[nH]2)s1`?
A: IC50 [1]: 23 µM; IC50 [2]: 1.5 µM

Q: Which IC50 [1] does the source give for `O=[N+]([O-])c1cnc(Sc2nc3ncccc3s2)s1` here?
A: The IC50 was 4.2 µM.

Q: What about the IC50 [2] of the same compound?
A: The IC50 was 0.4 µM.

Q: For `O=[N+]([O-])c1ccc2nc(Sc3ncc([N+](=O)[O-])s3)[nH]c2c1`, which IC50 [1] is on record?
A: Its IC50 is 6.4 µM.

Q: What about the IC50 [2] of the same compound?
A: The IC50 was 3.2 µM.

Q: With `Nc1nc(Sc2ncc([N+](=O)[O-])s2)c2nc[nH]c2n1` as the compound, how does the IC50 [1] read?
A: The IC50 was 55 µM.

Q: And the IC50 [2]?
A: Its IC50 is 1 µM.

Q: With `Cn1c(Sc2nc3ccc(Cl)cc3s2)nnc1-c1ccc2ncccc2c1` as the compound, how does the IC50 [1] read?
A: Its IC50 is > 50 µM.

Q: For `O=C(O)c1ccc(CSc2nc3ccccc3[nH]2)cc1`, which IC50 [1] is on record?
A: Its IC50 is > 100 µM.

Q: With `Cn1c(Sc2nc3ccc(Cl)cc3s2)nnc1-c1cccs1` as the compound, how does the IC50 [1] read?
A: Its IC50 is > 50 µM.

Q: With `O=[N+]([O-])c1cnc(Sc2nc3cc(C(F)(F)F)ccc3[nH]2)s1` as the compound, how does the IC50 [1] read?
A: The IC50 was 20.2 µM.

Q: What about the IC50 [2] of the same compound?
A: Its IC50 is 0.14 µM.

Q: With `Cn1c(Sc2nc3ccc(Cl)cc3s2)nnc1-c1ccc(Cl)cc1Cl` as the compound, how does the IC50 [1] read?
A: Its IC50 is > 50 µM.

Q: What does the source list for `COc1ccc2sc(Sc3ncc([N+](=O)[O-])s3)nc2c1`?
A: IC50 [1]: 1.8 µM; IC50 [2]: 0.1 µM; IC50 [3]: > 100 µM; inhibition [4]: 5%; IC50 [7]: > 50 µM; IC50 [8]: > 100 µM

Q: For `CCOc1ccc2nc(Sc3ncc([N+](=O)[O-])s3)sc2c1`, which IC50 [1] is on record?
A: The IC50 was > 50 µM.

Q: Which IC50 [1] does the source give for `Nc1ncnc2[nH]c(SCc3ccc(C(=O)O)cc3)nc12` here?
A: Its IC50 is 70 µM.

Q: With `COc1ccc2[nH]c(Sc3ncc([N+](=O)[O-])s3)nc2c1` as the compound, how does the IC50 [1] read?
A: Its IC50 is 4.7 µM.

Q: And the IC50 [2]?
A: The IC50 was 0.13 µM.

Q: With `Nc1ncnc2nc(Sc3ncc([N+](=O)[O-])s3)[nH]c12` as the compound, how does the IC50 [1] read?
A: The IC50 was 27 µM.

Q: And the IC50 [2]?
A: The IC50 was > 1 µM.

Q: Which IC50 [1] does the source give for `O=[N+]([O-])c1ccc(Sc2nc3ccccc3o2)c([N+](=O)[O-])c1` here?
A: Its IC50 is > 100 µM.

Q: What does the source list for `O=[N+]([O-])c1cnc(Sc2nc3ccccc3[nH]2)s1`?
A: IC50 [1]: 8.1 µM; IC50 [2]: 0.67 µM

Q: With `CO/N=C(\C(=O)Sc1nc2ccccc2s1)c1csc(N)n1` as the compound, how does the IC50 [1] read?
A: Its IC50 is > 50 µM.

Q: What about the IC50 [2] of the same compound?
A: The IC50 was 1.7 µM.

Q: With `Cc1nnc(Sc2nc3ccc(Cl)cc3s2)n1-c1ccc2c(c1)OCCO2` as the compound, how does the IC50 [1] read?
A: The IC50 was > 50 µM.

Q: What does the source list for `O=[N+]([O-])c1cnc(Sc2nc3cc(Cl)ccc3s2)s1`?
A: IC50 [1]: > 50 µM; IC50 [2]: > 1 µM

— ChEMBL document CHEMBL1153381, “Discovery of 2-(5-nitrothiazol-2-ylthio)benzo[d]thiazoles as novel c-Jun N-terminal kinase inhibitors” (Bioorg Med Chem, 2009)
